In data set [1] the test system is BT-549. Description: Cytotoxicity against human BT549 cells after 48 hrs by SRB assay. The data set is classed as functional, cell-based. The note with it: BT-549, 48 h. The method, boiled down: (§1)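 Quantitative staining of cellular protein with sulforhodamine B across human tumour lines A549, SK-OV-3, SK-MEL-2 and Bt549; IC50 derived. Etoposide served as positive control.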

Data set [2] deals with SK-MEL-2. Description: Cytotoxicity against human SK-MEL-2 cells after 48 hrs by SRB assay. Type of data set: functional, cell-based. The note with it: SK-MEL-2, 48 h. In outline: as §1
Data set [3] relates to C6. Description: Neuroprotective activity in rat C6 cells assessed as NGF secretion at 20 uM after 24 hrs by ELISA relative to control. Type of data set: functional. In outline: (§2)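 C6 cells seeded at 1 × 10^5 cells/well; after 1 d switched to serum-free DMEM with 20 μM compound for 24 h. NGF in conditioned medium measured by ELISA as percent of untreated control (100%); viability by MTT as percent. 6-shogaol as positive control.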

Data set [4] in a line: Cytotoxicity against mouse BV2 cells assessed as cell viability at 20 uM after 24 hrs by MTT assay relative to control. The note with it: read-out: Activity. The data set is classed as cell-based, BV-2. The method, boiled down:
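BV-2 cells seeded at 4 × 10^4 cells/well, treated with 20 μM compound; viability read by MTT and expressed as percent. Mean ± SD of three independent experiments.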

For data set [5], the system named is A549. Description: Cytotoxicity against human A549 cells after 48 hrs by SRB assay. The data set is classed as functional, cell-based. The note with it: A549, 48 h. In outline:
as §1

The subject of data set [6] is BV-2. The data set can be described thus: Antiinflammatory activity in mouse BV2 cells assessed as inhibition of LPS-induced nitrite production after 24 hrs by Griess assay. Particulars: BV-2, 24 h. The data set is classed as functional, cell-based. In outline: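 BV-2 microglia seeded at 4 × 10^4 cells/well, exposed to graded doses of compounds with LPS stimulation. Nitrite quantified against a sodium nitrite standard curve; IC50 taken as the concentration giving 50% inhibition of NO production. L-NMMA as positive control. Mean ± SD of three independent experiments.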

Data set [7] in a line: Cytotoxicity against rat C6 cells assessed as cell viability at 20 uM after 24 hrs by MTT assay relative to control. Particulars: read-out: Activity. Type of data set: cell-based. The method, boiled down:
as §2

For data set [8], the system named is SK-OV-3. Description: Cytotoxicity against human SKOV3 cells after 48 hrs by SRB assay. The note with it: SK-OV-3, 48 h. Type of data set: functional, cell-based. The method, boiled down:
as §1

Molecules are shown by their SMILES.

As to `C[C@@H]1O[C@@H](OC[C@H]2O[C@@H](Oc3c(-c4ccc(O)cc4)oc4c([C@]56O[C@@]5(c5ccc(O)cc5)Oc5cc(O)cc(O)c5C6=O)c(O)cc(O)c4c3=O)[C@H](O)[C@@H](O)[C@@H]2O)[C@H](O)[C@H](O)[C@H]1O`, the IC50 was greater than 10 µM in data set [1]; greater than 10 µM in data set [2]; greater than 10 µM in data set [5]; 31 µM in data set [6]; greater than 10 µM in data set [8]. In addition, the Activity in data set [3] came out at 74.27%. Also, the viability at 24 h, 20 µM was found to be 100% in data set [4] and 109% in data set [7].
`C[C@@H]1O[C@@H](OC[C@H]2O[C@@H](Oc3c(-c4ccc(O)cc4)oc4c([C@@]56O[C@]5(c5ccc(O)cc5)Oc5cc(O)cc(O)c5C6=O)c(O)cc(O)c4c3=O)[C@H](O)[C@@H](O)[C@@H]2O)[C@H](O)[C@H](O)[C@H]1O`: the IC50 in data set [1] was greater than 10 µM; in data set [2], greater than 10 µM; in data set [5], greater than 10 µM; in data set [6] it was 39.2 µM; in data set [8], greater than 10 µM. In addition, the Activity in data set [3] worked out at 88.36%. In addition, the viability at 24 h, 20 µM in data set [4] was 99.9%; in data set [7] it was 102%.
On to `O=c1c(O[C@@H]2O[C@H](CO)[C@@H](O)[C@@H](O)[C@H]2O)c(-c2ccc(O)cc2)oc2cc(O)cc(O)c12`, for which the IC50 in data set [1] is greater than 10 µM; in data set [2], greater than 10 µM; in data set [5], greater than 10 µM; in data set [6] it was 80.4 µM; in data set [8], greater than 10 µM. Also, in data set [3], the Activity was 83.79%. The viability at 24 h, 20 µM in data set [4] is 97.5%; in data set [7] it was 105%.
For `O=C1c2c(O)cc(O)cc2O[C@]2(c3ccc(O)cc3)O[C@]12c1c(O)cc(O)c2c(=O)c(O[C@@H]3O[C@H](CO)[C@@H](O)[C@H](O)[C@H]3O)c(-c3ccc(O)cc3)oc12`, the IC50 is greater than 10 µM in data set [1]; greater than 10 µM in data set [2]; greater than 10 µM in data set [5]; 56.9 µM in data set [6]; greater than 10 µM in data set [8]. In data set [3], the Activity is recorded as 90.12%. Moreover, the viability at 24 h, 20 µM was determined as 104% in data set [4] and 107% in data set [7].
For `O=C1c2c(O)cc(O)cc2O[C@@]2(c3ccc(O)cc3)O[C@@]12c1c(O)cc(O)c2c(=O)c(O[C@@H]3O[C@H](CO)[C@@H](O)[C@H](O)[C@H]3O)c(-c3ccc(O)cc3)oc12`, the IC50 in data set [1] was greater than 10 µM; in data set [2], greater than 10 µM; in data set [5], greater than 10 µM; in data set [6] it was 33.3 µM; in data set [8], greater than 10 µM. The Activity in data set [3] was found to be 121.42%. Also, the results for the viability at 24 h, 20 µM in data set [4] and in data set [7] were 110% and 113%, respectively.
Take `C[C@@H]1O[C@@H](O[C@H]2[C@H](Oc3c(-c4ccc(O)cc4)oc4cc(O)cc(O)c4c3=O)O[C@H](CO)[C@@H](O)[C@@H]2O)[C@H](O)[C@H](O)[C@H]1O`: the IC50 was greater than 10 µM in data set [1]; greater than 10 µM in data set [2]; greater than 10 µM in data set [5]; 31.7 µM in data set [6]; greater than 10 µM in data set [8]. Moreover, the Activity in data set [3] was 123.31%. Further, the viability at 24 h, 20 µM is 103% in data set [4] and 102% in data set [7].
Regarding `O=C1c2c(O)cc(O)cc2O[C@H](c2cc(O)c(O)c(O)c2)[C@H]1O` [AMPELOPSIN], the IC50 in data set [1] was greater than 10 µM; in data set [2] it was greater than 10 µM; in data set [5], greater than 10 µM; in data set [6], 32.7 µM; in data set [8], greater than 10 µM. Further, in data set [3], the Activity stood at 172.04%. Further, the viability at 24 h, 20 µM in data set [4] came out at 97%; in data set [7], 110%.
For `O=c1c(O[C@@H]2O[C@H](CO)[C@@H](O)[C@H](O)[C@H]2O)c(-c2ccc(O)cc2)oc2cc(O)cc(O)c12` [ASTRAGALIN], the IC50 in data set [1] was greater than 10 µM; in data set [2], greater than 10 µM; in data set [5], greater than 10 µM; in data set [6], 23.5 µM; in data set [8] it was greater than 10 µM. The Activity in data set [3] stood at 114.67%. The viability at 24 h, 20 µM in data set [4] was 97.5%; in data set [7], 115%.
Turning to `COc1cc([C@@H]2c3cc4c(cc3[C@@H](O[C@@H]3O[C@@H]5CO[C@@H](C)O[C@H]5[C@H](O)[C@H]3O)[C@H]3COC(=O)[C@H]23)OCO4)cc(OC)c1O` [ETOPOSIDE], the IC50 in data set [1] turned out to be 1.24 µM; in data set [2] it was 1.1 µM; in data set [5], 0.92 µM; in data set [8], 1.95 µM.
In the case of `O=c1c(O[C@@H]2O[C@H](CO)[C@@H](O)[C@H](O)[C@H]2O)c(-c2ccc(O)c(O)c2)oc2cc(O)cc(O)c12` [ISOQUERCETIN], the IC50 is greater than 10 µM in data set [1]; greater than 10 µM in data set [2]; greater than 10 µM in data set [5]; 55.6 µM in data set [6]; greater than 10 µM in data set [8]. Further, in data set [3], the Activity is given as 98.67%. In addition, the viability at 24 h, 20 µM was 95.6% in data set [4] and 107% in data set [7].
With `O=c1c(O)c(-c2ccc(O)cc2)oc2cc(O)cc(O)c12` [KAEMPFEROL], the IC50 in data set [1] is greater than 10 µM; in data set [2] it was greater than 10 µM; in data set [5] it was greater than 10 µM; in data set [6] it was 8.86 µM; in data set [8] it was greater than 10 µM. Besides, the Activity in data set [3] came out at 115.98%. The viability at 24 h, 20 µM came out at 119% in data set [4] and 97.2% in data set [7].
Regarding `C[C@@H]1O[C@@H](OC[C@H]2O[C@@H](Oc3c(-c4ccc(O)cc4)oc4cc(O)cc(O)c4c3=O)[C@H](O)[C@@H](O)[C@@H]2O)[C@H](O)[C@H](O)[C@H]1O` [NICOTIFLOROSIDE], the IC50 is greater than 10 µM in data set [1]; greater than 10 µM in data set [2]; greater than 10 µM in data set [5]; 44.4 µM in data set [6]; greater than 10 µM in data set [8]. Further, the Activity in data set [3] was determined as 97.59%. Moreover, the viability at 24 h, 20 µM in data set [4] amounted to 97.9%; in data set [7], 99.6%.
Regarding `O=c1c(O)c(-c2ccc(O)c(O)c2)oc2cc(O)cc(O)c12` [QUERCETIN], the IC50 was greater than 10 µM in data set [1]; greater than 10 µM in data set [2]; greater than 10 µM in data set [5]; 19.1 µM in data set [6]; greater than 10 µM in data set [8]. Moreover, in data set [3], the Activity stood at 118.77%. The viability at 24 h, 20 µM is 101% in data set [4] and 103% in data set [7].
On to `C[C@@H]1O[C@@H](OC[C@H]2O[C@@H](Oc3c(-c4ccc(O)c(O)c4)oc4cc(O)cc(O)c4c3=O)[C@H](O)[C@@H](O)[C@@H]2O)[C@H](O)[C@H](O)[C@H]1O` [RUTIN], for which the IC50 in data set [1] is greater than 10 µM; in data set [2], greater than 10 µM; in data set [5] it was greater than 10 µM; in data set [6], 24.3 µM; in data set [8] it was greater than 10 µM. In addition, in data set [3], the Activity worked out at 108.27%. For the same molecule, the viability at 24 h, 20 µM in data set [4] was 99.2%; in data set [7], 113%.
On to `CCCCC/C=C/C(=O)CCc1ccc(O)c(OC)c1` [SHOGAOL], for which, in data set [3], the Activity amounted to 143.74%. Also, in data set [7], the viability at 24 h, 20 µM was 104%.
Regarding `CNC(=N)NCCC[C@H](N)C(=O)O` [TILARGININE], the viability at 24 h, 20 µM in data set [4] came to 120%. Besides, in data set [6], the IC50 stood at 21.2 µM.

Values taken from ChEMBL document CHEMBL4014266, “Anti-Neurodegenerative Biflavonoid Glycosides from Impatiens balsamina” (J Nat Prod, 2017).
